Experimental data reported in ChEMBL document CHEMBL3124870, “Discovery and characterization of potent thiazoles versus methicillin- and vancomycin-resistant Staphylococcus aureus” (J Med Chem, 2014).
≈ marks a conversion by molar mass, not a printed value.

How the values were obtained:
Staphylococcus aureus [1] = experiment: Antibacterial activity against methicillin-resistant Staphylococcus aureus USA500 assessed as inhibition of visible growth by broth microdilution method; assay type: functional
Staphylococcus aureus [2] = experiment: Antibacterial activity against methicillin-resistant Staphylococcus aureus USA200 assessed as inhibition of visible growth by broth microdilution method; assay type: functional
Staphylococcus aureus [3] = experiment: Antibacterial activity against methicillin-resistant Staphylococcus aureus NRS119 assessed as inhibition of visible growth by broth microdilution method; assay type: functional
Staphylococcus aureus [4] = experiment: Antibacterial activity against methicillin-resistant Staphylococcus aureus NRS194 assessed as inhibition of visible growth by broth microdilution method; assay type: functional
MDCK [5] = experiment: Efflux ratio of apparent permeability from basolateral to apical side over apical to basolateral side in MDCK cells expressing MDR1 for 2 hrs by LC-MS/MS analysis; assay type: ADME, cell-based, Canis lupus familiaris; conditions: dog
Procedure, shortened: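 Madin-Darby canine kidney cells transfected to overexpress MDR1 (P-glycoprotein 1). Apparent permeability (Papp, cm/sec) was measured in both the apical-to-basolateral and basolateral-to-apical directions. The efflux ratio was taken as Papp(B→A)/Papp(A→B).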

MDCK [6] = experiment: Apparent permeability from apical to basolateral side in MDCK cells expressing MDR1 for 2 hrs by LC-MS/MS analysis; assay type: ADME, cell-based, Canis lupus familiaris; conditions: dog
Staphylococcus aureus [7] = experiment: Bactericidal activity against methicillin-resistant Staphylococcus aureus USA300 assessed as time required to complete elimination of bacteria by 3-log10 by time-kill assay; assay type: functional
Procedure, shortened: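 Viable counts (CFU) followed over a 12-hour window; endpoint is a 3-log10 fall in CFU.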

Staphylococcus aureus [8] = experiment: Antibacterial activity against methicillin-resistant Staphylococcus aureus ATCC 43300 assessed as inhibition of visible growth by broth microdilution method; assay type: functional
Staphylococcus aureus [9] = experiment: Antibacterial activity against methicillin-resistant Staphylococcus aureus NRS107 assessed as inhibition of visible growth by broth microdilution method; assay type: functional
Staphylococcus aureus [10] = experiment: Antibacterial activity against vancomycin-resistant Staphylococcus aureus assessed as inhibition of visible growth by broth microdilution method; assay type: functional
Staphylococcus aureus [11] = experiment: Antibacterial activity against vancomycin-intermediate Staphylococcus aureus ATCC 700699 assessed as inhibition of visible growth by broth microdilution method; assay type: functional
Caco-2 [12] = experiment: Apparent permeability across basolateral to apical to side in human Caco2 cells at 10 microM for 2 hrs by LC-MS/MS analysis; assay type: ADME, cell-based; conditions: caco-2, 2 h
Staphylococcus aureus [13] = experiment: Antibacterial activity against methicillin-resistant Staphylococcus aureus USA700 assessed as inhibition of visible growth by broth microdilution method; assay type: functional
MDCK [14] = experiment: Apparent permeability from basolateral to apical side in MDCK cells expressing MDR1 for 2 hrs by LC-MS/MS analysis; assay type: ADME, cell-based, Canis lupus familiaris; conditions: dog
[15] = Aqueous solubility of compound in phosphate buffer assessed as solubility limit after 2 hrs by turbidity analysis; assay type: physicochemical
Staphylococcus aureus [16] = experiment: Antibacterial activity against vancomycin-intermediate Staphylococcus aureus HIP07256 assessed as inhibition of visible growth by broth microdilution method; assay type: functional
Staphylococcus aureus [17] = experiment: Antibacterial activity against methicillin-resistant Staphylococcus aureus USA1100 assessed as inhibition of visible growth by broth microdilution method; assay type: functional
Staphylococcus aureus [18] = experiment: Antibacterial activity against methicillin-resistant Staphylococcus aureus USA300 assessed as inhibition of visible growth by broth microdilution method; assay type: functional
Liver microsome = experiment: Half life in human liver microsomes by LC-MS/MS analysis; assay type: ADME
Staphylococcus aureus [19] = experiment: Antibacterial activity against methicillin-resistant Staphylococcus aureus USA1000 assessed as inhibition of visible growth by broth microdilution method; assay type: functional
Staphylococcus aureus [20] = experiment: Antibacterial activity against methicillin-resistant Staphylococcus aureus USA800 assessed as inhibition of visible growth by broth microdilution method; assay type: functional
HeLa = experiment: Cytotoxicity against human HeLa cells assessed as cell viability at 11 ug/ml by MTS assay; assay type: cell-based
Caco-2 [21] = experiment: Efflux ratio of apparent permeability from basolateral to apical side over apical to basolateral side in human Caco2 cells at 10 microM for 2 hrs by LC-MS/MS analysis; assay type: ADME, cell-based; conditions: caco-2, 2 h
Procedure, shortened: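 Caco-2 monolayer permeability was run under slightly acidic conditions, with the compound at 10 μM. Transfer was measured in the apical-to-basolateral and basolateral-to-apical directions. The efflux ratio was taken as B→A over A→B permeability.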

Staphylococcus aureus [22] = experiment: Antibacterial activity against methicillin-resistant Staphylococcus aureus USA400 assessed as inhibition of visible growth by broth microdilution method; assay type: functional
Staphylococcus aureus [23] = experiment: Antibacterial activity against methicillin-resistant Staphylococcus aureus NRS108 assessed as inhibition of visible growth by broth microdilution method; assay type: functional
Staphylococcus aureus [24] = experiment: Antibacterial activity against vancomycin-intermediate Staphylococcus aureus LIM 3 assessed as inhibition of visible growth by broth microdilution method; assay type: functional
Staphylococcus aureus [25] = experiment: Antibacterial activity against methicillin-resistant Staphylococcus aureus USA100 assessed as inhibition of visible growth by broth microdilution method; assay type: functional

SMILES	MIC (Staphylococcus aureus [1]) [µg/mL]	MIC (Staphylococcus aureus [2]) [µg/mL]	MIC (Staphylococcus aureus [3]) [µg/mL]	MIC (Staphylococcus aureus [4]) [µg/mL]	Time (Staphylococcus aureus [7]) [h]	MIC (Staphylococcus aureus [8]) [µg/mL]	MIC (Staphylococcus aureus [9]) [µg/mL]	MIC (Staphylococcus aureus [10]) [µg/mL]	MIC (Staphylococcus aureus [11]) [µg/mL]	MIC (Staphylococcus aureus [13]) [µg/mL]	MIC (Staphylococcus aureus [16]) [µg/mL]	MIC (Staphylococcus aureus [17]) [µg/mL]	MIC (Staphylococcus aureus [18]) [µg/mL]	MIC (Staphylococcus aureus [19]) [µg/mL]	MIC (Staphylococcus aureus [20]) [µg/mL]	Activity (HeLa)	MIC (Staphylococcus aureus [22]) [µg/mL]	MIC (Staphylococcus aureus [23]) [µg/mL]	MIC (Staphylococcus aureus [24]) [µg/mL]	MIC (Staphylococcus aureus [25]) [µg/mL]	also measured
CCCCc1ccc(-c2nc(C)c(/C(C)=N/NC(=N)N)s2)cc1	1.4 (≈ 4.25 µM)	2.8 (≈ 8.5 µM)	1.4 (≈ 4.25 µM)	1.4 (≈ 4.25 µM)	2	2.8 (≈ 8.5 µM)	1.4 (≈ 4.25 µM)	1.4 (≈ 4.25 µM)	1.4 (≈ 4.25 µM)	1.8 (≈ 5.46 µM)	1.4 (≈ 4.25 µM)	2.8 (≈ 8.5 µM)	1.4 (≈ 4.25 µM)	1.4 (≈ 4.25 µM)	2.3 (≈ 6.98 µM)	Non-toxic	1.4 (≈ 4.25 µM)	1.4 (≈ 4.25 µM)	1.4 (≈ 4.25 µM)	5.5 (≈ 16.7 µM)	Ratio (MDCK [5]): 5; Papp (MDCK [6]): 0.7 ×10⁻⁶ cm/s; Papp (Caco-2 [12]): 2.2 ×10⁻⁶ cm/s; Papp (MDCK [14]): 3.6 ×10⁻⁶ cm/s; solubility kinetic at 2 h [15]: 62.6 µM (≈ 20.6 µg/mL); t1/2 (Liver microsome): 28.8 min; Ratio (Caco-2 [21]): > 2
C/C(=N\NC(=N)N)c1sc(-c2ccc(-c3ccccc3)cc2)nc1C	1.6 (≈ 4.58 µM)	0.6 (≈ 1.72 µM)	0.6 (≈ 1.72 µM)	1.4 (≈ 4.01 µM)		0.6 (≈ 1.72 µM)	1.2 (≈ 3.43 µM)	0.6 (≈ 1.72 µM)	0.6 (≈ 1.72 µM)	0.8 (≈ 2.29 µM)	0.5 (≈ 1.43 µM)	0.6 (≈ 1.72 µM)	1 (≈ 2.86 µM)	0.8 (≈ 2.29 µM)	1.2 (≈ 3.43 µM)	Non-toxic	0.8 (≈ 2.29 µM)	2 (≈ 5.72 µM)	0.6 (≈ 1.72 µM)	2 (≈ 5.72 µM)	
CCCc1ccc(-c2nc(C)c(/C(C)=N/NC(=N)N)s2)cc1	1.9 (≈ 6.02 µM)	1.9 (≈ 6.02 µM)	1.9 (≈ 6.02 µM)	1.9 (≈ 6.02 µM)		1.2 (≈ 3.8 µM)	1.2 (≈ 3.8 µM)	1.2 (≈ 3.8 µM)	1.9 (≈ 6.02 µM)	1.2 (≈ 3.8 µM)	1.9 (≈ 6.02 µM)	1.6 (≈ 5.07 µM)	1.2 (≈ 3.8 µM)	1.6 (≈ 5.07 µM)	1.9 (≈ 6.02 µM)	Non-toxic	1.2 (≈ 3.8 µM)	1.2 (≈ 3.8 µM)	1.6 (≈ 5.07 µM)	1.6 (≈ 5.07 µM)	
CCCCCc1ccc(-c2nc(C)c(/C(C)=N/NC(=N)N)s2)cc1			0.9 (≈ 2.62 µM)	1.1 (≈ 3.2 µM)	2	0.8 (≈ 2.33 µM)	0.5 (≈ 1.46 µM)			0.9 (≈ 2.62 µM)	0.7 (≈ 2.04 µM)				0.7 (≈ 2.04 µM)	Non-toxic	0.9 (≈ 2.62 µM)	0.9 (≈ 2.62 µM)			
CCCCCCCc1ccc(-c2nc(C)c(/C(C)=N/NC(=N)N)s2)cc1	3 (≈ 8.07 µM)	1.2 (≈ 3.23 µM)	1.5 (≈ 4.04 µM)	3 (≈ 8.07 µM)		3 (≈ 8.07 µM)	1 (≈ 2.69 µM)	1.5 (≈ 4.04 µM)	0.7 (≈ 1.88 µM)	4 (≈ 10.8 µM)	1.5 (≈ 4.04 µM)	1.5 (≈ 4.04 µM)	2.5 (≈ 6.73 µM)	2.5 (≈ 6.73 µM)	1.5 (≈ 4.04 µM)	Non-toxic	1.5 (≈ 4.04 µM)	3 (≈ 8.07 µM)	0.7 (≈ 1.88 µM)	3 (≈ 8.07 µM)	
CCCCCCCCCc1ccc(-c2nc(C)c(/C(C)=N/NC(=N)N)s2)cc1	3.7 (≈ 9.26 µM)		2.2 (≈ 5.51 µM)	4.4 (≈ 11 µM)			1.1 (≈ 2.75 µM)		1.1 (≈ 2.75 µM)	1.8 (≈ 4.5 µM)	2.9 (≈ 7.26 µM)				1.8 (≈ 4.5 µM)	Non-toxic	4.4 (≈ 11 µM)	4.4 (≈ 11 µM)	1.1 (≈ 2.75 µM)		
